Shown are actives, neighbours in structure and some others; about 4.3% of the full set was active somewhere.
SR-BI uptake up = SR-BI HDL lipid transfer activation. CHO ldlA[mSR-BI] cells, DiI-HDL uptake fluorescence, 3 h; 100 = double the neutral-control signal. activation, % at 12.5 µM. 0.096% of 320,000 active;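 active = mean replicate activation of at least 60% and every replicate at or above 60%; inconclusive = mean or all-replicate condition met, but not both; inactive = mean below 60% and not all replicates reaching 60%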;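 also: 0% = median plate neutral-control signal and 100% = twice that signal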
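Material: SR-BI-overexpressing, LDLR-lacking CHO cells | Dosing: Single compound concentration, delivered by pin transfer | Probe or stimulus: Labelled HDL, 10 µg/mL | Signal: Bottom-read cell fluorescence after medium removal, ex 550/em 595 nm | Schedule: 3 h, 37 °C | Evaluation: HDL uptake via cellular fluorescence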
AHR act = activators of human aryl hydrocarbon receptor; AHR-responsive luciferase reporter cells, luminescence; 2.5% of 320,000 active; activation, % at 5 µM; in the data active = activation above about 47%;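 also: 0% = vehicle wells and 100% = reference agonist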
Lipid droplet = modulators of hepatic lipid droplet formation | AML12 mouse hepatocytes, oleate lipid droplets, BODIPY imaging | inhibition, % at 6.5 µM | 0.4% of 240,000 active | AID 1656;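 active = lipid droplet intensity inhibited by at least 50%, with more than 500 cells counted; inconclusive = wells with under 300 cells, treated as cytotoxic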
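Material – mouse AML12 hepatocyte cell line, fixed after treatment · Compound dosing – one dose, 6.5 µM compound · Times – compound with oleate, overnight · Measured by – Image-based BODIPY and DAPI two-channel analysis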
CR mimetic SO = yeast age-related superoxide inhibition as caloric restriction mimetic | S. cerevisiae aged cells, superoxide DHE fluorescence; stronger effect = lower value | superoxide response (% of plate mean), % at 10 µM | 0.18% of 330,000 active | AID 2690;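 active = superoxide response under a set limit, about three screen SD below normal, cut at about 65% in these data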;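 also: yeast aged for seven days with compound at 30 °C before DHE staining; 100% = average MFI of all compound-treated wells on the plate with controls excluded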
SMARCA2 act = increases SMARCA2 function in MMTV reporter cells; MG213 cells, MMTV-luciferase reporter, dexamethasone, overnight; activation, % at 9.1 µM; 1% of 370,000 active; in the data active = activation above about 7.8%;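 also: 0% = vehicle wells and 100% = reference activator wells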
SR-BI DiI inh = inhibitors of mouse SR-BI mediated HDL lipid uptake; Q61009; inhibition, % at 12.5 µM; 0.96% of 320,000 active; ldlA[mSR-BI] CHO cells, DiI-HDL uptake fluorescence, 3 h; AID 488896;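 active = mean replicate inhibition of at least 70% and a set share of replicates each scoring 70 or more; inconclusive = meets just one of the two criteria; inactive = fails both criteria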;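 also: 0% = median of neutral control wells and 100% = median of positive control wells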
Active calls of the source: *; ? = inconclusive; / = no result shown.

SMILES | SR-BI uptake up | AHR act | Lipid droplet | CR mimetic SO | SMARCA2 act | SR-BI DiI inh
CC(=O)Oc1ccc2occ(C(=O)c3cccs3)c2c1 | 11 | -11 | / | 95 | 2 | -11
COc1cc(C(=O)Nc2ccncc2)cc(OC)c1OC | 0 | 5 | / | 87 | -3 | 0
O=C(NNC(=O)c1ccc(Cl)cc1Cl)c1csc(-c2cccnc2)n1 | -4 | 7 | 7 | 84 | -1 | 4
COc1ccc(-c2nc(NC(=O)c3[nH]c(C)c(C(C)=O)c3C)sc2C)cc1 | -76 | 18 | 8 | 110 | 1 | 76*
Cc1c(C(=O)Nc2nccs2)oc2ccc(F)cc12 | -1 | 40 | / | 104 | 1 | 1
O=C(NCCc1c[nH]c2ccccc12)OCc1cn(-c2ccc(Cl)cc2)nn1 | / | / | / | / | -1 | /
CSc1nncn1/N=C/c1ccc2c(c1)OCO2 | 26 | 51* | / | 113 | 0 | -26
COc1ccc(Nc2c([N+](=O)[O-])ccc3c2=NC2(CCCCC2)N=3)cc1 | -86 | 42 | 0 | 94 | 3 | 86*
COc1cc(OC)cc(C(=O)O/N=C(\N)c2cccc(C)c2)c1 | -63 | 41 | 0 | 71 | -2 | 63
COC(=O)[C@]12C[C@H](CC(=O)N3CCCCC3)C(=O)N(CCc3ccc(OC)c(OC)c3)C1=C[C@H](COCc1ccccc1)O[C@@H]2C | / | / | / | / | -4 | /
CCn1cc(C(=O)OCC(=O)OC2CC(C)CCC2C(C)C)c(=O)c2ccc(C)nc21 (configuration not stated) | -81 | 0 | -1 | 100 | -1 | 81*
CCCCOCCCNC(=O)C[C@H]1C[C@@]2(C(=O)OC)C(=C[C@H](C(C)(C)C)O[C@@H]2C)N(Cc2ccc(Cl)cc2Cl)C1=O | / | / | / | / | -2 | /
COc1cc(/C=C/C(=O)Nc2ccc(C(C)=O)cc2)cc(OC)c1OC | -75 | -6 | -1 | 101 | -2 | 75*
COC(=O)c1sc2nc3c(cc2c1N)COC(C)(C)C3 | 170* | 1 | -2 | 124 | 3 | -170
Cc1ccc(Nc2nnc(SC/C(O)=C(\C#N)c3nc4ccccc4[nH]3)s2)c(C)c1 | 23 | 55* | 0 | 98 | -3 | -23
Nc1nc(NCc2ccco2)nc(Nc2ccc(F)cc2)c1[N+](=O)[O-] | -22 | 113* | -8 | 92 | 2 | 22
COc1ccc(Nc2cccc3ccccc23)cc1 | -35 | 77* | / | 97 | 4 | 35
NC(=O)c1ncn([C@@H]2O[C@H](C(=O)N[C@H](Cc3c[nH]c4ccccc34)C(=O)N3CCN(C(=O)C4CC4)CC3)[C@@H](O)[C@H]2O)n1 | / | / | / | / | -4 | /
Cc1cc2nc(-c3cccnc3SCC(=O)NCc3ccco3)[nH]c2cc1C | -1 | 64* | / | 100 | 5 | 1
COc1ccc(NC(=O)c2ccc(NC(=O)c3ccco3)cc2)c(OC)c1 | -82 | 6 | -10 | 97 | -2 | 82*
c1ccc(-c2csc(NC3=NCCCCC3)n2)cc1 | 8 | 18 | -2 | 89 | 3 | -8
COc1cc(NC(N)=S)c(OC)cc1Cl | 9 | -1 | -4 | 100 | -1 | -9
COc1ccc(OC)c(/C=N/NC(=O)c2cc3c(OC)cc(OC)cc3[nH]2)c1 | -54 | 56* | -21 | 92 | 1 | 54
CCOc1cc(/C=C/c2ccc3cccc([N+](=O)[O-])c3n2)cc(Cl)c1O | -22 | 7 | 2 | 97 | -3 | 22
COc1ccc2ccccc2c1C=Nn1c(-c2n[nH]c3c2CCC3)n[nH]c1=S | / | / | / | / | -1 | /
SMILES | SR-BI uptake up | AHR act | Lipid droplet | CR mimetic SO | SMARCA2 act | SR-BI DiI inh
C#CCN(Cc1cccc(F)c1)C(=O)c1nnc2c3cc(F)ccc3n(S(=O)(=O)c3ccc(OC)cc3)c2n1 | / | / | / | / | -3 | /
Cn1nc(C(F)(F)F)cc1C(=O)Nc1ccc(Cl)cc1 | -10 | 69* | 1 | 113 | -5 | 10
CC1Sc2ccc(S(=O)(=O)N3CCC(C(=O)NCC(C)c4ccccc4)CC3)cc2NC1=O (configuration not stated) | 133* | 0 | -22 | 139 | -4 | -133
COCCn1c(=NC(=O)c2ccc(S(=O)(=O)N3CCc4ccccc4C3)cc2)sc2cc(OC)ccc21 | -72 | 1 | -30 | 77 | -3 | 72*
Cc1sc2nc(CSc3nnnn3-c3ccc(Cl)cc3)[nH]c(=O)c2c1C | -11 | 51* | 5 | 92 | -3 | 11
CC(CO)(CO)NC(=O)c1ccc(C#Cc2cccc(F)c2)cn1 | / | / | / | / | 4 | /
